Results as given in ChEMBL document CHEMBL4732226, “Discovery of a potent G-protein-coupled receptor 119 agonist for the treatment of type 2 diabetes” (Bioorg Med Chem, 2021).
The source made the active and inactive calls. The calls are words filed in the database; no cut-off is given here.

Assays:
[1] = Tmax in Wistar rat at 10 mg/kg, po up to 24 hrs; assay type: ADME, organism-based; conditions: in vivo
Method in brief: (§1)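 Single oral dose at 10 mg/kg given to male Wistar rats and to Beagle dogs; bioavailability also determined in both species.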

[2] = Toxicity in female Wistar rat assessed as ratio of adrenals to body weight at 400 mg/kg, po after 28 days (reference value: 0.045 +/- 0.007); assay type: organism-based; conditions: in vivo, 672 h, time 28 day
[3] = Toxicity in female Wistar rat assessed as ratio of spleen to body weight at 400 mg/kg, po after 28 days (reference value: 0.244 +/- 0.032); assay type: organism-based; conditions: in vivo, 672 h, time 28 day
[4] = Toxicity in male Wistar rat assessed as ratio of adrenals to body weight at 200 mg/kg, po after 28 days (reference value: 0.020 +/- 0.003); assay type: organism-based; conditions: in vivo, 672 h, time 28 day
[5] = Toxicity in female Wistar rat assessed as creatinine level at 400 mg/kg, po after 28 days (reference value: 0.6 +/- 0.04 mg/dl); assay type: organism-based; conditions: in vivo, 672 h, time 28 day
[6] = tested on: Mus musculus; assay: Antidiabetic activity in po dosed db/db mouse assessed as reduction in blood glucose level administered up to 14 days pretreated for 30 mins followed by glucose-stimulation and measured up to 120 mins by OGTT method relative to control; assay type: functional, organism-based; conditions: dose 1-50 mg/kg, time day <=14
Method in brief: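 Male db/db mice dosed orally once daily for 14 days at 1 to 50 mg/kg. Oral glucose 2 g/kg given 30 min after dosing, then blood glucose followed for 0–120 min. Glucose AUC determined on day 1 and day 14; mean ± s.e.m.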

[7] = target: T1, Glucose-dependent insulinotropic receptor (Homo sapiens) (UniProt Q8TDV5); assay: Agonist activity at human GPR119 stably transfected in CHO-K1 cells assessed as increase in cAMP stimulation after 1 hr by enzyme immunoassay relative to AR231453; assay type: functional, cell-based; conditions: filed as agonist
T1 sequence (whole entry): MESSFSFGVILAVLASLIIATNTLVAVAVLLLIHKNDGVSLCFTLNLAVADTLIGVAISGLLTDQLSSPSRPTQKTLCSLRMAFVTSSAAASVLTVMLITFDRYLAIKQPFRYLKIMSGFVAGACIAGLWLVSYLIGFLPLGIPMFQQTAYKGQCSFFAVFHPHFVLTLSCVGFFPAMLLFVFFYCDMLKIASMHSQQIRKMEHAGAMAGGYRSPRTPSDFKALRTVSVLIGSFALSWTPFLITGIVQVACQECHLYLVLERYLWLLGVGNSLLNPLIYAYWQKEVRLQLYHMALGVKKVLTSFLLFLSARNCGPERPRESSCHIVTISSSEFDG

[8] = Toxicity in female Wistar rat assessed as ratio of brain to body weight at 400 mg/kg, po after 28 days (reference value: 1.1 +/- 0.078); assay type: organism-based; conditions: in vivo, 672 h, time 28 day
[9] = Toxicity in female Wistar rat assessed as ratio of heart to body weight at 100 mg/kg, po after 28 days (reference value: 0.38 +/- 0.037); assay type: organism-based; conditions: in vivo, 672 h, time 28 day
[10] = Toxicity in male Wistar rat assessed as ratio of spleen to body weight at 400 mg/kg, po after 28 days (reference value: 0.206 +/- 0.026); assay type: organism-based; conditions: in vivo, 672 h, time 28 day
[11] = Toxicity in male Wistar rat assessed as albumin level at 100 mg/kg, po after 28 days (reference value: 3.56 +/- 0.08 g.dl); assay type: organism-based; conditions: in vivo, 672 h, time 28 day
[12] = AUC(0 to t) in Beagle dog at 10 mg/kg, po up to 24 hrs; assay type: ADME, organism-based, Canis lupus familiaris; parameters: route oral, dose 10 mg/kg, time <=24; conditions: in vivo; method in brief: as §1
[13] = Toxicity in female Wistar rat assessed as ratio of adrenals to body weight at 100 mg/kg, po after 28 days (reference value: 0.045 +/- 0.007); assay type: organism-based; conditions: in vivo, 672 h, time 28 day
[14] = Cmax in Wistar rat at 10 mg/kg, po up to 24 hrs; assay type: ADME, organism-based; parameters: route oral, dose 10 mg/kg, time <=24; conditions: in vivo; method in brief: as §1
[15] = AUC(0 to infinity) in Wistar rat at 10 mg/kg, po up to 24 hrs; assay type: ADME, organism-based; parameters: route oral, dose 10 mg/kg, time <=24; conditions: in vivo; method in brief: as §1
[16] = Toxicity in female Wistar rat assessed as albumin level at 400 mg/kg, po after 28 days (reference value: 3.57 +/- 0.14 g.dl); assay type: organism-based; conditions: in vivo, 672 h, time 28 day
[17] = Toxicity in male Wistar rat assessed as glucose level at 100 mg/kg, po after 28 days (reference value: 89.02 +/- 13.41 mg/dl); assay type: organism-based; conditions: in vivo, 672 h, time 28 day
[18] = Toxicity in female Wistar rat assessed as AST level at 200 mg/kg, po after 28 days (reference value: 128.84 +/- 21.42 U/L); assay type: organism-based; conditions: in vivo, 672 h, time 28 day
[19] = Toxicity in male Wistar rat assessed as ratio of testes to body weight at 200 mg/kg, po after 28 days (reference value: 1.248 +/- 0.073); assay type: organism-based; conditions: in vivo, 672 h, time 28 day
[20] = Toxicity in male Wistar rat assessed as ratio of kidney to body weight at 100 mg/kg, po after 28 days (reference value: 0.787 +/- 0.078); assay type: organism-based; conditions: in vivo, 672 h, time 28 day
[21] = Cmax in Beagle dog at 10 mg/kg, po up to 24 hrs; assay type: ADME, organism-based, Canis lupus familiaris; parameters: route oral, dose 10 mg/kg, time <=24; conditions: in vivo; method in brief: as §1
[22] = AUC(0 to infinity) in Beagle dog at 10 mg/kg, po up to 24 hrs; assay type: ADME, organism-based, Canis lupus familiaris; parameters: route oral, dose 10 mg/kg, time <=24; conditions: in vivo; method in brief: as §1
[23] = Toxicity in female Wistar rat assessed as globulin level at 100 mg/kg, po after 28 days (reference value: 2.44 +/- 0.18 g/dl); assay type: organism-based; conditions: in vivo, 672 h, time 28 day
[24] = Toxicity in female Wistar rat assessed as ratio of uterus to body weight at 200 mg/kg, po after 28 days (reference value: 0.335 +/- 0.108); assay type: organism-based; conditions: in vivo, 672 h, time 28 day
[25] = tested on: Mus musculus; assay: Antidiabetic activity in glucose-stimulated db/db mouse assessed as increase in glucose dependent insulin secretion at 50 mg/kg, po after 10 to 30 mins; assay type: functional, organism-based; conditions: time 10-30 min
[26] = AUC(0 to infinity) in Sprague-Dawley rat at 25 mg/kg, po up to 24 hrs; assay type: ADME, organism-based; parameters: route oral, dose 25 mg/kg, time <=24; conditions: in vivo
Method in brief: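 Male SD rats fasted overnight, water ad libitum, fed 4 h after dosing. Single oral gavage of 25 mg/kg as a homogeneous suspension in 0.5% Tween 80 in 0.5% Na-CMC. Blood drawn into Na-heparin tubes at 0.25, 0.5, 1, 2, 4, 6, 8 and 24 h; plasma stored at -70°C. Parameters by non-compartmental analysis, with C0 taken as zero and BLQ samples set to zero.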

[27] = Toxicity in male Wistar rat assessed as ratio of epididymides to body weight at 400 mg/kg, po after 28 days (reference value: 0.361 +/- 0.028); assay type: organism-based; conditions: in vivo, 672 h, time 28 day
[28] = Toxicity in female Wistar rat assessed as ratio of brain to body weight at 100 mg/kg, po after 28 days (reference value: 1.1 +/- 0.078); assay type: organism-based; conditions: in vivo, 672 h, time 28 day
[29] = Toxicity in female Wistar rat assessed as albumin level at 200 mg/kg, po after 28 days (reference value: 3.57 +/- 0.14 g.dl); assay type: organism-based; conditions: in vivo, 672 h, time 28 day
[30] = Toxicity in male Wistar rat assessed as AST level at 400 mg/kg, po after 28 days (reference value: 119.4 +/- 9.3 U/L); assay type: organism-based; conditions: in vivo, 672 h, time 28 day
[31] = Toxicity in male Wistar rat assessed as ratio of thymus to body weight at 200 mg/kg, po after 28 days (reference value: 0.148 +/- 0.023); assay type: organism-based; conditions: in vivo, 672 h, time 28 day

Structure (SMILES): Cc1c(Oc2cccc(/C=C3\SC(=O)NC3=O)c2)ncnc1OC1CCN(C(=O)OC(C)(C)C)CC1
- Tmax [1]: 1.5 h
- Ratio [2]: 0.042
- Ratio [3]: 0.228
- Ratio [4]: 0.023
- Activity [5]: 0.6 mg/dL
- Activity [6]: Dose-dependent effect
- Emax [7]: 160%
- Ratio [8]: 1.069
- Ratio [9]: 0.41
- Ratio [10]: 0.211
- Activity [11]: 3.47 g/dL
- AUC(0-t) at 24 h [12]: 14900 ng·h/mL
- Ratio [13]: 0.046
- Cmax [14]: 256 ng/mL
- AUC(0-inf) [15]: 1900 ng·h/mL
- Activity [16]: 3.57 g/dL
- Activity [17]: 87.56 mg/dL
- Activity [18]: 128.19 U/L
- Ratio [19]: 1.289
- Ratio [20]: 0.831
- Cmax [21]: 1050 ng/mL
- AUC(0-inf) [22]: 15200 ng·h/mL
- Activity [23]: 2.39 g/dL
- Ratio [24]: 0.33
- Activity [25]: Active
- AUC(0-inf) [26]: 19700 ng·h/mL
- Ratio [27]: 0.365
- Ratio [28]: 1.103
- Activity [29]: 3.65 g/dL
- Activity [30]: 116.36 U/L
- Ratio [31]: 0.175
